Test results taken from ChEMBL document CHEMBL1151925, “Design and synthesis of enediyne-peptide conjugates and their inhibiting activity against chymotrypsin” (Bioorg Med Chem, 2009).
Calls of active or inactive are those of the source. The calls are words filed in the database; no cut-off is given here.

Legend:
[1] = Inhibition of alpha-chymotrypsin by Lineweaver-Burke plot analysis
Procedure, shortened: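 Chymotrypsin kinetics followed by UV-vis using N-benzoyl tyrosine ethyl ester substrate at 169–340 µM in 80 mM Tris HCl, pH 7.8, with CaCl2. Inhibitor varied across several concentrations. Reciprocal initial rate plotted against reciprocal substrate concentration (Lineweaver–Burk) to assign inhibition type and derive Ki.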

[2] = Inhibition of alpha-chymotrypsin assessed as decrease in proteolysis of BSA at 1 mg/ml after 60 mins by SDS-PAGE
Procedure, shortened: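 Chymotrypsin digestion of BSA (1 mg/ml stock) in 0.01 M phosphate buffer at 38 °C, with free enzyme or enzyme preincubated with inhibitor. Digestion fragments resolved by SDS–PAGE with Coomassie Brilliant Blue staining. Loss of the intact BSA band and appearance of hydrolysed fragments were scored.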

[3] = Inhibition of alpha-chymotrypsin assessed as decrease in proteolysis of BSA at 4.6 uM to 7.7 uM by Lowry method
Procedure, shortened: (§1)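 BSA (1 mg/ml stock) in 0.01 M phosphate buffer digested with chymotrypsin (1 mg/ml solution) at 38 °C for a set time, free enzyme or enzyme preincubated with inhibitor at three concentrations. Undigested BSA precipitated with 4% trichloroacetic acid and removed by centrifugation. Hydrolysed products in the supernatant quantified by Lowry method and compared with the uninhibited control.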

[4] = Inhibition of alpha-chymotrypsin assessed as decrease in proteolysis of BSA at 5.9 uM to 35 uM by Lowry method; procedure, shortened: as §1
[5] = Inhibition of alpha-chymotrypsin assessed as decrease in proteolysis of BSA at 10.23 uM to 40.9 uM by Lowry method; procedure, shortened: as §1
[6] = Inhibition of alpha-chymotrypsin assessed as decrease in proteolysis of BSA at 8.5 uM to 34 uM by Lowry method; procedure, shortened: as §1
[7] = Inhibition of alpha-chymotrypsin assessed as decrease in proteolysis of BSA at 93 uM to 372 uM by Lowry method; procedure, shortened: as §1
[8] = Inhibition of alpha-chymotrypsin assessed as decrease in proteolysis of BSA at 80 uM to 320 uM by Lowry method; procedure, shortened: as §1

CC(C)(C)OC(=O)N[C@@H](Cc1ccccc1)C(=O)N1CC#Cc2ccccc2C#CCC1
Ki [1]: 3 µM
Activity [2]: Active
Activity [3]: Active

CC(C)(C)OC(=O)N[C@@H](Cc1ccccc1)C(=O)OCC(=O)N1CC#Cc2ccccc2C#CCC1
Ki [1]: 30 µM
Activity [2]: Active
Activity [4]: Active

CC(C)(C)OC(=O)N[C@@H](Cc1ccccc1)C(=O)OCC(=O)N1CC#C/C=C\C#CCC1
Activity [5]: Active
Activity [2]: Active

C[C@H](NC(=O)OC(C)(C)C)C(=O)N[C@@H](Cc1ccccc1)C(=O)NCCC#Cc1ccccc1C#CC=O
Ki [1]: 12 µM
Activity [6]: Active
Activity [2]: Active

CC(C)(C)OC(=O)N[C@@H](Cc1ccccc1)C(=O)OCC(=O)N1CCCCC1
Activity [7]: inactive
Activity [2]: inactive

CC(C)(C)OC(=O)N[C@@H](Cc1ccccc1)C(=O)N1CCc2ccccc2C1
Activity [2]: inactive
Activity [8]: inactive
